# Only some compounds are listed: those with a hit (about 3.7% of all), similar ones and a draw of the others.
# NPY-Y1 antag: antagonists of human neuropeptide Y receptor Y1; P25929; 1% of 200,000 active; inhibition, % at 3.6 µM; HEK293-CNG Y1 cells, membrane potential fluorescence; NPY at EC95, then isoproterenol;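 active = inhibition above the campaign mean inhibition of all tested compounds plus 3 SD, cut at about 20% in these data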
#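 Material: HEK293 Y1/CNG channel cell line; also added: NPY (25 nM), isoproterenol (1 µM), Ro 20-1724 (25 µM); doses: one concentration, 3.6 µM, in 0.4% DMSO; schedule: compound incubation 1 h at room temperature, readout 45 min post-stimulation; technique: membrane potential fluorescence; measure: fluorescence ratio normalized to % inhibition between controls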
# KCC2 mod: KCC2 (human) Cl- transport modulation | Q9H2X9 | KCC2 cells, thallium flux FluoZin-2 fluorescence | B-score of Tl+ flux slope (higher = more flux/activation; lower = inhibition) at 10 µM | 2.2% of 190,000 active | AID 1456;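 active = thallium flux slope and its plate-corrected score both differing from the plate sample mean at a set confidence after two filtering rounds, in either direction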;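 note: slope of fluorescence scaled to starting intensity during 10 to 20 s after thallium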
# NPY-Y2 PAM-ag: potentiates or activates human NPY-Y2 receptor. P49146. cells expressing NPY-Y2, potentiator/agonist read-out. activation, % at 3.6 µM. 0.45% of 220,000 active. AID 1359; in the data active = activation above about 27%;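 note: cells stimulated with NPY near EC25 plus isoproterenol at EC100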
# Target sequence (P49146 whole entry, looked up): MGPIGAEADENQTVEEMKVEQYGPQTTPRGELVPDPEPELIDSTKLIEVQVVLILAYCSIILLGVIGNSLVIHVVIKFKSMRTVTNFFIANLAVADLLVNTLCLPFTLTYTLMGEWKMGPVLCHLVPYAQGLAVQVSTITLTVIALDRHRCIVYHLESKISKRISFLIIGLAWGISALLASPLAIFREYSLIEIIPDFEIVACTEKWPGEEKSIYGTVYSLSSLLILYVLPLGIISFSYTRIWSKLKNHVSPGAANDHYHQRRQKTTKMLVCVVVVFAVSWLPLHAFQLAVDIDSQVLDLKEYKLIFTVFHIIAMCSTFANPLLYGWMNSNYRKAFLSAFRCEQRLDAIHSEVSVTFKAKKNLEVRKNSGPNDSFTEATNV
# NPY1 pot ag: human NPY-Y1 potentiation or agonism, primary screen; P25929; NPY-Y1 expressing cells, potentiator/agonist activation; activation, % at 3.6 µM; 0.37% of 220,000 active; AID 1304; in the data active = activation above about 33%, passing the limit was not always enough;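 note: cells stimulated with NPY at EC10 then isoproterenol at EC100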
# NPY Y2 blocker: blocks the human neuropeptide Y Y2 receptor; NPY-Y2 expressing cells, antagonist mode; inhibition, % at 2.7 µM; 0.99% of 140,000 active; AID 793
# Furin inhibitor: inhibitors of human furin; P09958; purified furin, fluorogenic substrate cleavage; inhibition, % at 20 µM or 30 µM; 0.061% of 220,000 active; in the data active = inhibition above about 25%
# NPY-Y1 ant conf: confirmation of human neuropeptide Y receptor Y1 antagonists | HEK293-CNG NPY-Y1, membrane potential fluorescence, cAMP; NPY challenge against isoproterenol-raised cAMP | inhibition, % at 3.6 µM | AID 1254 | shares compounds with NPY-Y1 antag | 21% of 1,200 active; in the data active = inhibition above about 20%
# NPY-Y2 antag ct: counter-screen for NPY-Y1 antagonists: human NPY-Y2 antagonism. shares compounds with NPY-Y1 antag. HEK293 NPY-Y2 CNG membrane potential fluorescence; cells given NPY, then isoproterenol. inhibition, % at 3.6 µM. 28% of 1,200 active
# NPY-Y2 pot conf: confirmation of human NPY-Y2 receptor potentiators or agonists | shares compounds with NPY-Y2 PAM-ag | cell-based NPY-Y2 potentiator/agonist assay | activation, % at 3.6 µM | 20% of 450 active; in the data active = activation above about 33%
# NPY-Y1 counter: potentiates or activates NPY-Y1, counter-screen for NPY-Y2 hits; shares compounds with NPY-Y2 PAM-ag; Y1 HEK293-CNG cells, membrane potential fluorescence; activation, % at 3.6 µM; 20% of 450 active; in the data active = activation above about 45%;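 note: cells stimulated with submaximal NPY then isoproterenol with phosphodiesterase inhibitor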
# NPY-Y1 ag 2: human NPY-Y1 agonism as NPY-Y2 potentiator counter-screen | HEK293 Y1-CNGC, membrane potential fluorescence | shares compounds with NPY-Y2 PAM-ag | 37% of 450 active | AID 1702 | activation, % at 3.6 µM;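 active = activation above the mean of DMSO-only control wells plus 3 SD, cut at about 18% in these data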;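 note: cells stimulated with 1 µM isoproterenol plus the PDE inhibitor Ro 20-1724; Y1 agonists lower the membrane potential dye signal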
# CNGC inh: counter-screen for NPY-Y2 potentiators: inhibitors of CNG channel activity | inhibition, % at 3.6 µM | shares compounds with NPY-Y2 PAM-ag | HEK293-CNG parental, isoproterenol cAMP, membrane potential fluorescence | 32% of 450 active;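 active = inhibition above the control-well mean plus 3 SD of those wells, cut at about 22% in these data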
# NPY-Y2 ag 2: activates human NPY-Y2 receptor in potentiator counter-screen; activation, % at 3.6 µM; 56% of 450 active; HEK293 Y2/CNGC cells, membrane potential fluorescence, agonist mode; shares compounds with NPY-Y2 PAM-ag;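 active = activation above the mean of solvent-only control wells plus 3 SD, cut at about 10% in these data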;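 note: cells stimulated by isoproterenol with no NPY added so direct agonism is tested; agonism lowers probe fluorescence through less cAMP and CNG channel opening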
# A number is an active result; 0 = inactive; - = not tested or not shown. Cut-off read from the data, not from the text of the source, unless noted: active = inhibition above about 17%; inactive = the rest.
SMILES,NPY-Y1 antag,KCC2 mod,NPY-Y2 PAM-ag,NPY1 pot ag,NPY Y2 blocker,Furin inhibitor,NPY-Y1 ant conf,NPY-Y2 antag ct,others
O=C(CCc1nnc(CCc2c[nH]c3ccccc23)o1)NC1CCC1,-,0,0,0,-,0,-,-,
COc1ccc(C(=O)Nc2ccc(Cl)cc2C(=O)NCc2ccco2)cc1OC,25,-,0,0,0,0,25,24,
COc1ccc(OC)c(NC(=O)c2ccc(-c3cccs3)cc2)c1,22.4,0,0,0,-,0,0,0,
O=C(c1cc2sccc2n1Cc1ccc(F)cc1)N1CCCc2ccccc21,24.1,0,0,0,0,0,0,18.9,
Cc1ccc(-n2ncc(C(=O)Nc3cc(Cl)cc(Cl)c3)c2C2CCNCC2)cc1C,34,0,51,0,-,0,0,0,NPY-Y2 pot conf=48;NPY-Y1 counter=62;NPY-Y1 ag 2=0;CNGC inh=26;NPY-Y2 ag 2=31
C/C(=N\NC(=S)Nc1cc(S(=O)(=O)N2CCOCC2)ccc1Cl)c1ccc(N2CCOCC2)cc1,-,0,0,0,-,0,-,-,
CCCNC(=O)COC(=O)c1ccccc1OCc1ccc(Cl)cc1,0,-,0,0,0,0,-,-,
CCOC(=O)N1CCN(C(=O)CSCC(=O)Nc2nc(-c3ccc(-c4ccccc4)cc3)cs2)CC1,21,0,33,0,0,0,0,0,NPY-Y2 pot conf=0;NPY-Y1 counter=0;NPY-Y1 ag 2=0;CNGC inh=0;NPY-Y2 ag 2=0
O=C(Nc1ccc(S(=O)(=O)Nc2ccc(Cl)cc2)cc1)C1CCCO1 (configuration not stated),0,0,0,0,0,0,-,-,
CC(NC(=O)Nc1nnc(C(F)(F)F)s1)(C(F)(F)F)C(F)(F)F,43,-,58,0,0,0,27,0,NPY-Y2 pot conf=0;NPY-Y1 counter=0;NPY-Y1 ag 2=0;CNGC inh=0;NPY-Y2 ag 2=0
Cc1ccc(S(=O)(=O)N2CCN(Cc3ccccc3)CC2)c(C)c1N(C)S(=O)(=O)c1ccccc1,0,0,0,0,0,0,-,-,
O=C(c1cnccn1)N(Cc1ccco1)C1(C(=O)NC2CCCCC2)CCCCC1,31.4,0,0,0,0,0,27.2,0,
CN(C)c1cc(NC(=O)CNC(C)(C)CC(C)(C)C)c2ccccc2n1,27.7,0,0,0,-,0,23.4,41.6,
COC(=O)/C(C#N)=C(/Nc1ccc(F)c(Cl)c1)C(F)(F)F,-,0,0,0,-,0,-,-,
Cc1ccc(C)c(Cn2nnc3c(=O)[nH]c(C(=O)NCC4CCCO4)nc32)c1 (configuration not stated),0,0,0,0,0,0,-,-,
O=C(NS(=O)(=O)Oc1ccc(F)c(Cl)c1)OC[C@@H]1CCCN2CCCCC12 (some centres not stated),0,0,0,0,-,0,-,-,
CCCN(CCC)CCNC(=O)C1CCN(Cc2nc(-c3ccc(Cl)cc3)oc2C)CC1,23.6,0,0,0,0,0,0,28.5,
Cc1cc(C(=O)OCC(=O)c2cccs2)c2ccccc2n1,0,0,0,0,-,0,-,-,
CC(C)(C)NCc1cc(Cl)ccc1OCc1ccccc1F,24,0,31,0,-,0,0,0,NPY-Y2 pot conf=0;NPY-Y1 counter=0;NPY-Y1 ag 2=0;CNGC inh=0;NPY-Y2 ag 2=0
